Results taken from publication PMC11303814 (Nature Communications, 2024).
Substitutions are numbered along the chain they refer to. “Also recorded” adds a separate entry of the source.

Legend:
[1] = target: T1, rP2X7-R125A/Q143A/I214A (Rattus norvegicus, UniProt Q64663, I214A/Q143A/R125A); test: TEVC deactivation time; format: cell-based; conditions: after 100 μM ATP or 100 μM BzATP
T1 sequence (Q64663 1-595 R125A/Q143A/I214A): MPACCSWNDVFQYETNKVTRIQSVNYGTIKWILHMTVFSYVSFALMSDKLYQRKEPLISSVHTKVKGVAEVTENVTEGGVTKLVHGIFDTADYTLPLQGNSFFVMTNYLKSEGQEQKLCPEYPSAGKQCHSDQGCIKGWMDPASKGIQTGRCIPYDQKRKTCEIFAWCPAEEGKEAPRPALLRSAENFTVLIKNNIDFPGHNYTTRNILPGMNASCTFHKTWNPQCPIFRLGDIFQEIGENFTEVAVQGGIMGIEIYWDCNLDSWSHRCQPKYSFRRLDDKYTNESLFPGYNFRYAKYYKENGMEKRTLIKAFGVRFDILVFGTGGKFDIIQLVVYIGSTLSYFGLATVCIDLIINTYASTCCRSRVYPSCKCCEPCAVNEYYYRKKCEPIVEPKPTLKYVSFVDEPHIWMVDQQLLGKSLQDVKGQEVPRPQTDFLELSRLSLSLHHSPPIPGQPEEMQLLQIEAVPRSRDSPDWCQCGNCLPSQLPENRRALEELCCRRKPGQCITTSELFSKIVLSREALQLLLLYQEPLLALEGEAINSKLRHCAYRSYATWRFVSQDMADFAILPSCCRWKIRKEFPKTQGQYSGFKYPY
How it was run: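 Triple-mutant rP2X7 was expressed ~20 h in Xenopus oocytes (50 nL of 10 ng/µL mRNA) and recorded by TEVC in pH 7.4 HEPES buffer containing flufenamic acid. Deactivation followed 100 µM ATP or 100 µM BzATP. τ is the time to 63% return to baseline after washout, from a one- or two-phase decay fit. Triplicate over first to third applications per oocyte; mean ± SD.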

[2] = target: T1, rP2X7-R125A/Q143A/I214A; test: TEVC dose response; format: cell-based; conditions: read-out: EC50 (apparent affinity), mean ± SD, triplicate
[3] = target: T2, biotinylated rP2X7 (Rattus norvegicus, UniProt Q64663); test: Bio-layer interferometry; format: binding; conditions: for rate constant for association (ka) / rate constant for dissociation (kd): 30 °C, PBS pH 7.4, 0.5 mM DDM, 1:1 Langmuir global fit, mean ± SD of three
T2 sequence (Q64663 1-595): T1 sequence (Q64663 1-595 R125A/Q143A/I214A) with A125R, A143Q, A214I
How it was run: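 Full-length rat P2X7 expressed in HEK293 GnTI cells by BacMam, purified in DDM/CHS (TALON, SEC), then biotinylated with NHS-PEG12-biotin at pH 8.0, 23 °C, 60 min. Loaded at 50 µg/ml onto streptavidin tips, blocked with biocytin. Threefold agonist dilutions (ATP 30–0.12 µM; BzATP 3.3–0.014 µM): 90 s association, 300 s (ATP) or 800 s (BzATP) dissociation. Double reference subtraction used biocytin sensors and zero analyte. KD = kd/ka.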

[4] = target: T3, wild-type rP2X7 (Rattus norvegicus, UniProt Q64663); test: TEVC efficacy experiments, wild-type rP2X7 in oocytes; format: cell-based; conditions: WT rP2X7, identical concentrations of ATP and BzATP
T3 sequence (Q64663 1-595): T1 sequence (Q64663 1-595 R125A/Q143A/I214A) with A125R, A143Q, A214I
How it was run: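 Oocytes expressing rP2X7 (~20 h after mRNA injection), TEVC in pH 7.4 HEPES/flufenamic acid buffer. Each oocyte first received 100 µM ATP as the normalization reference, then sequentially 50 µM ATP, 50 µM BzATP, 100 µM ATP and 100 µM BzATP, with buffer washout to baseline between applications. Normalized currents are from triplicates per concentration per construct; mean ± SD.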

[5] = target: T4, rP2X7 K127A (Rattus norvegicus, UniProt Q64663, K127A); test: TEVC dose response; format: cell-based; conditions: read-out: EC50 (apparent affinity), mean ± SD, triplicate
T4 sequence (Q64663 1-595 K127A): T1 sequence (Q64663 1-595 R125A/Q143A/I214A) with A125R, K127A, A143Q, A214I
How it was run: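 TEVC was run on Xenopus oocytes ~20 h after injection of wild-type or mutant rP2X7 mRNA, in pH 7.4 HEPES buffer with 0.1 mM flufenamic acid. Receptors were facilitated at 100 µM before recording. Dilution series: ATP 1.5 mM–2 µM (7 points), BzATP 300–0.14 µM (8 points). Responses were normalized to the largest concentration, fitted by nonlinear regression for EC50, and averaged across triplicates (mean ± SD).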

| Compound | deactivation lifetime τ [1] | EC50 [2] | rate constant for association (ka) ([3]; BLI) | rate constant for dissociation (kd) ([3]; BLI) | affinity for rP2X7 lower than that of human P2X3 ([3]; KD rP2X7 vs human P2X3) | affinity for rP2X7 lower than that of zebra fish P2X4 ([3]; KD rP2X7 vs zebra fish P2X4) | efficacy (agonist character, current amplitude) [4] | EC50 [5] | higher binding affinity (KD) than ATP ([3]; BLI, rP2X7) |
| --- | --- | --- | --- | --- | --- | --- | --- | --- | --- |
| Nc1ncnc2c1ncn2[C@@H]1O[C@H](COP(=O)(O)OP(=O)(O)OP(=O)(O)O)[C@@H](O)[C@H]1O [ATP] | 2.4 ± 0.8 s | 203 ± 12 µM | 9.4 ± 2.4 x10^4 M^−1s^−1 | 5.1 ± 2.5 x10^−2 s^−1 | approximately 190 fold | ~46 fold | partial agonist | 22 ± 3 µM |  |
| BzATP | 3.7 ± 0.7 s | 198 ± 60 µM | 3.7 ± 1.0 x10^5 M^−1s^−1 | 2.6 ± 1.0 x10^−3 s^−1 |  |  | full agonist; also recorded: greater inward current than ATP | 2.9 ± 0.4 µM | ~ 70 fold |
